The record followed here is the array DNA melting data of Ke et al. (doi:10.1101/2024.01.08.574731).

A short description of series [1]: folding enthalpy; higher = less favourable; fluorescence melt of hairpins on a sequencing array, two-state fit. The settings on record: sodium 0.088 M. A digest of the protocol:
(§1)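 On a sequenced MiSeq flow cell, library hairpins with annealed Cy3 and quencher oligos were imaged for Cy3 fluorescence in 2.5 °C steps up to 60 °C, in 50 mM Na-HEPES pH 8.0, 25 mM NaCl. Normalisation used pre-quench Cy3 and control constructs. Bootstrapped two-state fits gave melting temperature and folding enthalpy, combined by inverse variance across four replicates and with fitted temperatures raised by 9.35 °C to match UV melts.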

Series [2] is described as follows: melting temperature; fluorescence melt of hairpins on a sequencing array, two-state fit, raised by 9.35 °C to match UV melts. The settings on record: sodium 0.088 M. A digest of the protocol:
as §1

Consider GCTCGGCGAAAGCCCGGC ((..(((....)))..)), for which the folding enthalpy in series [1] is -7.98 kcal/mol. In addition, the Tm in series [2] turned out to be 56.9 °C.
As to GATCATAACTATGATC ((((((....)))))), the folding enthalpy in series [1] is -35.8 kcal/mol. In addition, in series [2], the Tm came to 48 °C.
GCGGTAGGAAACTATCGC (((.(((....))).))): the folding enthalpy in series [1] was -37.9 kcal/mol. Also, the Tm in series [2] stood at 53.7 °C.
As for GCAAGTGGAAACACCTGC (((.(((....))).))), in series [1], the folding enthalpy is -25.3 kcal/mol. Moreover, in series [2], the Tm is 40.5 °C.
Regarding GGCCTTCGAAAGAACGCC (((.(((....))).))), the folding enthalpy in series [1] is -30.7 kcal/mol. For the same sequence, in series [2], the Tm stood at 44.4 °C.
For GCGAACGGTCGC ((((....)))), in that order: -30.9 kcal/mol and 47.7 °C.
For GGAGCGGGAAACTGCTCC (((((.(....).))))), in series [1], the folding enthalpy was -45 kcal/mol. The Tm in series [2] stood at 60.9 °C.
For GGGGTAGGAAACTGTCCC (((..((....))..))), in that order: -25.5 kcal/mol and 36.2 °C.
Take GTTCGGCGAAAGCCAAC (((.(((....)))))): in series [1], the folding enthalpy is -12.3 kcal/mol. The Tm in series [2] was 42.9 °C.
For GCCTTGGGAAACTAGGGC (((.(.(....).).))), in that order: -30.1 kcal/mol and 36.5 °C.
Take GCGACCGGAAACGGCCAC (.(.(((....))).).): in series [1], the folding enthalpy is -14.4 kcal/mol. Also, the Tm in series [2] came to 32.5 °C.
Take GACGTGGCGAAAGCCGTC (((..(((....)))))): the folding enthalpy in series [1] was -16.5 kcal/mol. The Tm in series [2] worked out at 50.4 °C.
For GCATCTCGAAAGAGTGC (((.(((....)))))), in that order: -49.8 kcal/mol and 53.4 °C.
For GAGCCCGGAAACGGGTTC ((.((((....)))).)), in that order: -27 kcal/mol and 56.7 °C.
Take GCTTTGCGAAAGCGAAGC ((((.((....)).)))): the folding enthalpy in series [1] was -37.2 kcal/mol. The Tm in series [2] was found to be 66.2 °C.
For GTGGACGAAAGTCTGCAC ((((((....)))..))), the folding enthalpy in series [1] was -15.7 kcal/mol. Moreover, the Tm in series [2] was determined as 40.6 °C.
For GTTCGGCGAAAGCCCAAC (((.(((....))).))), in that order: -11.2 kcal/mol and 37.1 °C.
In the case of GAACCCGAAAGGGATTTC ((((((....)))..))), in series [1], the folding enthalpy was -11.1 kcal/mol. For the same sequence, the Tm in series [2] was 29.5 °C.
Turning to GTCGTAGCGAAAGCTGAC (((..(((....)))))), in series [1], the folding enthalpy is -19.6 kcal/mol. Moreover, in series [2], the Tm was 46.3 °C.
With CGATTTCGGAAACGATCG (((..(((....)))))), in series [1], the folding enthalpy is -9.46 kcal/mol. In addition, the Tm in series [2] turned out to be 29.6 °C.
With GGAAGAGGAAACTCTTCC (((((((....))))))), the folding enthalpy in series [1] is -42.1 kcal/mol. Besides, the Tm in series [2] is 58.2 °C.
For GATTACGAAAGTATAATC ((((((....)))..))), in that order: -7.84 kcal/mol and 27.1 °C.
For GCGGAGCGAAAGCTTCGC (((.(((....))).))), in that order: -31.2 kcal/mol and 68.6 °C.
For GGGTACGAAAGTAACCCC ((((((....)))..))), in that order: -21.9 kcal/mol and 54.2 °C.
GTCGCTCCGAAAGGAGAC (((..(((....)))))): the folding enthalpy in series [1] was -10.5 kcal/mol. For the same sequence, the Tm in series [2] was determined as 34.9 °C.
For GCCATGCGAAAGCGGGGC (((..((....))..))), in that order: -35 kcal/mol and 65.3 °C.
On to GATCGTAGGAACGATC ((((((....)))))), for which the folding enthalpy in series [1] was -30.9 kcal/mol. Moreover, in series [2], the Tm amounted to 52.4 °C.
For GTACGCGAAAGCGATTAC ((((((....)))..))), in that order: -11.2 kcal/mol and 29.7 °C.
On to GTTGTATCGAAAGATAAC (((..(((....)))))), for which the folding enthalpy in series [1] was -27.3 kcal/mol. Also, in series [2], the Tm was 37.1 °C.
For GAGGGCCGAAAGGCTCTC (((.(((....))).))), in that order: -30.6 kcal/mol and 67 °C.
For CGCGCGGAAACGCCAGCG ((((((....)))..))), in that order: -23 kcal/mol and 53.9 °C.
For the sequence GTATATGCGAAAGCATAC (((..(((....)))))), in series [1], the folding enthalpy is -8.89 kcal/mol. Moreover, the Tm in series [2] came to 32.1 °C.
Turning to CGACCGGAAACGGCATCG ((((((....)))..))), in series [1], the folding enthalpy was -14.8 kcal/mol. In addition, in series [2], the Tm worked out at 30 °C.
With GATGTCGGAAACGGCATC ((((.((....)).)))), the folding enthalpy in series [1] is -46.5 kcal/mol. Moreover, in series [2], the Tm is 54.4 °C.
GCACTCGGAAACGGGTGC ((((.((....)).)))): the folding enthalpy in series [1] was -51.6 kcal/mol. Also, the Tm in series [2] stood at 59.5 °C.
As for GACGCCCGAAAGGGAGTC (((.(((....))).))), the folding enthalpy in series [1] is -32.8 kcal/mol. For the same sequence, the Tm in series [2] was found to be 66.7 °C.
As to GTAGAGCGAAAGCTTAC (((.(((....)))))), the folding enthalpy in series [1] was -12.8 kcal/mol. Also, the Tm in series [2] amounted to 38.5 °C.
For GCACGGCCGAAAGGCTGC (((..(((....)))))), in that order: -10 kcal/mol and 45.1 °C.
GATCACGGAAGTGATC ((((((....)))))): the folding enthalpy in series [1] is -29.3 kcal/mol. The Tm in series [2] worked out at 68.9 °C.
For GCTGTGCGAAAGCCGAGC (((..((....))..))), in that order: -19 kcal/mol and 41.8 °C.
Regarding GTTAAGCGAAAGCTAAAC (((.(((....))).))), in series [1], the folding enthalpy was -19.9 kcal/mol. Also, the Tm in series [2] worked out at 41.5 °C.
For the sequence GTTTAGAAATAAAC (((((....))))), the folding enthalpy in series [1] was -9.32 kcal/mol. The Tm in series [2] stood at 28.4 °C.
For GCCAGGCGAAAGCCTCGC ((.((((....)))).)), the folding enthalpy in series [1] was -17.4 kcal/mol. In series [2], the Tm amounted to 54 °C.
For GTGAAGGGAAACCTTTGC (..((((....))))..), the folding enthalpy in series [1] was -20.1 kcal/mol. The Tm in series [2] is 31.7 °C.
With GGACGCGGAAACGCACCC ((..(((....)))..)), in series [1], the folding enthalpy is -10.1 kcal/mol. Further, the Tm in series [2] came out at 33.7 °C.
GCATTGGGAAACCAGTGC (((.(((....))).))): the folding enthalpy in series [1] was -34.4 kcal/mol. For the same sequence, the Tm in series [2] was 50.7 °C.
As to GGAAGGGAAACCTTCC ((((((....)))))), the folding enthalpy in series [1] was -38 kcal/mol. In addition, the Tm in series [2] was found to be 55.2 °C.
For GTACCCCGAAAGGGATAC (((.(((....))).))), in that order: -19.6 kcal/mol and 46.1 °C.
For GTGTACGGAAACGTGTAC ((..(((....)))..)), in that order: -20.4 kcal/mol and 35.2 °C.
Consider GCGGCTTCGAAAGAACGC (((..(((....)))))), for which the folding enthalpy in series [1] is -21.4 kcal/mol. In series [2], the Tm was 44.6 °C.
For GGCGCCCGAAAGGGGCC (((.(((....)))))), in that order: -17.2 kcal/mol and 67.4 °C.
For GCGCATGGAAACATGCAC (.(((((....))))).), in that order: -12.5 kcal/mol and 47.1 °C.
For GATCAGTCGTCTGATC ((((((....)))))), in that order: -36.5 kcal/mol and 52.3 °C.
Regarding GATCTACTCCTAGATC ((((((....)))))), in series [1], the folding enthalpy is -33 kcal/mol. Also, in series [2], the Tm was 39.5 °C.
Take GGTATCGCGAAAGCGACC (((..(((....)))))): the folding enthalpy in series [1] is -9.09 kcal/mol. Besides, the Tm in series [2] turned out to be 31.7 °C.
With GCTGTCGAAAGACTAAGC ((((((....)))..))), the folding enthalpy in series [1] is -20 kcal/mol. Moreover, the Tm in series [2] came out at 46.2 °C.
For GACCACGAAAGTGGAGTC ((((((....)))..))), in that order: -11.5 kcal/mol and 38.4 °C.
GGAGTCGAAAGACTTCC ((((((....))).))): the folding enthalpy in series [1] was -21.2 kcal/mol. In addition, the Tm in series [2] worked out at 48.7 °C.
For GTCTGCCGAAAGGCGAC (((.(((....)))))), the folding enthalpy in series [1] is -18.1 kcal/mol. Also, the Tm in series [2] came to 54.9 °C.
For GCTTTAGGAAACTAAGGC ((.((((....)))).)), in that order: -27.7 kcal/mol and 37 °C.
For GATCTTATGAAAGATC ((((((....)))))), in that order: -30.6 kcal/mol and 40.6 °C.
For GGTTAGGGAAACCTAGCC ((.((((....)))).)), in that order: -27.2 kcal/mol and 46.3 °C.
For GCGTCCGAAAGGAGGCGC ((((((....)))..))), the folding enthalpy in series [1] is -36.3 kcal/mol. Besides, in series [2], the Tm was 67.5 °C.
Regarding GGATAAGAAATTATCC ((((((....)))))), the folding enthalpy in series [1] was -27.6 kcal/mol. Besides, in series [2], the Tm came out at 42.1 °C.
As for GACCCTGGAAACAGAGTC (((.(((....))).))), in series [1], the folding enthalpy is -29.5 kcal/mol. In addition, the Tm in series [2] stood at 36.6 °C.
As for GATCGAGGCTCGATC ((((((...)))))), in series [1], the folding enthalpy is -42.1 kcal/mol. The Tm in series [2] was 55.5 °C.
For GCGAACACGAAAGTGCGC (((..(((....)))))), the folding enthalpy in series [1] was -21.2 kcal/mol. For the same sequence, the Tm in series [2] was found to be 51 °C.
With GCACCACGAAAGTGTTGC (((.(((....))).))), the folding enthalpy in series [1] is -35.9 kcal/mol. The Tm in series [2] came to 52.6 °C.
For GCACCATCGAAAGATTGC (((..(((....)))))), in that order: -20 kcal/mol and 29.1 °C.
In the case of GATCTCGACAGAGATC ((((((....)))))), the folding enthalpy in series [1] is -41.9 kcal/mol. Moreover, in series [2], the Tm turned out to be 66.8 °C.
For GGACGCGAAAGCGTGTCC ((((((....)))..))), in that order: -12.7 kcal/mol and 54 °C.
For GTGGTGGGAAACCATCGC (.(.(((....))).).), in that order: -24.9 kcal/mol and 41.6 °C.
For GATCACAAAGGTGATC ((((((....)))))), in that order: -32.8 kcal/mol and 53.6 °C.
